Results taken from publication PMC7854864 (Cell chemical biology, 2020).

Legend:
[1] = test system: MYC transcriptional activity; test: MYC luciferase reporter assay in HEK293T cells; format: cell-based, human; conditions: for activity in MYC luciferase reporter assay: dose response, Table S4
In short: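 HEK293T cells (DMEM, 10% FBS) seeded at 35,000/well and transfected with Lipofectamine 2000 (complexes formed 25 min at room temperature). Reporter: firefly luciferase driven by TATA box plus tandem E-box repeats; negative control lacked response elements. Cells treated with DMSO or test compound (50 μM screen, or dose series) for 24 h. Firefly and Renilla read; blank subtracted, Firefly:Renilla calculated per well, then normalised to vehicle. n=3.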

[2] = molecular target: pure human MYC C171Y mutant protein (Homo sapiens, UniProt P01106, C186Y); test: Gel-based ABPP with pure C171Y mutant MYC protein; format: binding; conditions: 50 μM, 2 h, 37°C
In short: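 Pure human wild-type and C171Y MYC (0.3 μg in 50 μl PBS) labelled directly with alkyne probe (50 μM) for 2 h at 37 °C. Rhodamine-azide (1 μM final) attached by CuAAC, 1 h at room temperature. Samples run on reducing SDS/PAGE (4–20% gels), fixed in acetic acid/ethanol, and imaged by in-gel rhodamine fluorescence; silver stain used for loading.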

[3] = molecular target: purified recombinant human MYC/MAX complex (Homo sapiens, UniProt P01106); test: MYC/MAX in vitro DNA binding to E-box consensus sequence; format: biochemical
In short: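 Human full-length c-MYC (0.2 μg) was pre-incubated for 30 min at 37 °C with DMSO or test compound diluted from 50 mM DMSO stock into dPBS. MAX (0.2 μg) was then added, and the mixture was transferred to wells coated with the E-box consensus sequence for 1 h binding. Bound complex was detected with primary and secondary antibodies following a commercial transcription-factor kit protocol. IC50 was derived from the dose-response.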

[4] = molecular target: C171Y mutant MYC protein (with MAX) (Homo sapiens, UniProt P01106, C186Y); test: MYC/MAX in vitro DNA binding with C171Y mutant MYC; format: biochemical; conditions: 50 μM
In short: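 Plate-based assay adapted from a c-Myc transcription factor kit. Test compound (50 μM; diluted from 50 mM DMSO stock into dPBS) or DMSO pre-incubated with 0.2 μg pure full-length wild-type or C171Y MYC for 30 min at 37 °C. Then 0.2 μg MAX added and the mixture bound to wells coated with the E-box consensus sequence for 1 h. Bound complex detected with primary and secondary antibodies.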

C171Y FLAG-MYC = test: MYC luciferase reporter in HEK293T cells expressing C171Y versus WT FLAG-MYC; format: cell-based, human; conditions: 50 μM, 24 h
In short: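 HEK293T cells seeded at 35,000/well and co-transfected with the MYC E-box luciferase reporter plus 1 μg/well FLAG-eGFP, FLAG-wild-type or FLAG-C171Y c-MYC plasmid (site-directed mutant), using Lipofectamine 2000 at 3:1 to DNA. Treated with DMSO or 50 μM test compound for 24 h. Blank-subtracted Firefly:Renilla expressed relative to DMSO set to 1; FLAG expression checked by Western blot.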

[5] = test system: MYC transcriptional activity; test: MYC luciferase reporter upon JUN knockdown; format: cell-based, human; conditions: HEK293T, siJUN, 24 h
pure human MYC protein = pure human MYC protein (Homo sapiens, UniProt P01106); test: Gel-based ABPP with pure MYC protein; format: binding; conditions: pre-incubation 30 min 37°C, then EN4-alkyne-2 50 μM 2 h
In short: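 Pure human full-length MYC (0.3 μg in 50 μl PBS) pre-treated with DMSO or test compound for 30 min at 37 °C, then labelled with alkyne probe (50 μM) for 2 h at 37 °C. Rhodamine-azide (1 μM final) attached by CuAAC, 1 h at room temperature. Samples heated at 90 °C for 5 min in reducing Laemmli buffer, run on 4–20% gels, fixed, and read by in-gel fluorescence; silver stain used for loading.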

MYC = MYC (Homo sapiens, UniProt P01106); test: Cellular thermal shift assay; format: cell-based; conditions: 231MFP cells, 50 μM, 2 h
In short: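 231MFP cells (L15, 10% FBS, 37 °C, 0% CO2) at 80% confluence were exposed to test compound or DMSO at 50 μM for 120 min. They were then resuspended in PBS with protease inhibitors, still containing compound or DMSO, and heated for 3 min at eight temperatures (37.0–58.0 °C). After 3 min at 25 °C, cells were freeze-thaw lysed and spun at 20,000 g. Soluble c-MYC, MAX and GAPDH were measured by Western blot densitometry, relative to DMSO.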

MAX = MAX (Homo sapiens, UniProt P61244); test: Cellular thermal shift assay; format: cell-based; conditions: 231MFP cells, 50 μM, 2 h
In short: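 231MFP cells at 80% confluence treated with DMSO or 50 μM test compound for 120 min, then resuspended in PBS with protease inhibitors and compound or DMSO kept present. Aliquots heated 3 min at eight temperatures (37.0–58.0 °C), held 3 min at 25 °C, lysed by three liquid-nitrogen freeze-thaw cycles and spun 20,000 g, 20 min, 4 °C. Soluble MAX measured by Western blot with GAPDH as loading control; band intensity quantified.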

pure human c-JUN protein = pure human c-JUN protein (Homo sapiens, UniProt P05412); test: Gel-based ABPP with pure JUN protein; format: binding; conditions: Fig. S3b
In short: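 Recombinant pure human c-JUN (0.1 μg) was pretreated with DMSO or test compound in 25 μl PBS for 1 h at 37 °C. It was then labeled with 200 nM IA-rhodamine for 1 h at room temperature. Samples were denatured in reducing Laemmli buffer at 90 °C for 5 min, separated on 4–20% SDS/PAGE gels, fixed, and read by in-gel fluorescence.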

MYC target genes = test: RNA sequencing of EN4-treated 231MFP cells; format: cell-based, human; conditions: 50 μM, 24 h
In short: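 231MFP cells seeded in 6 cm dishes and treated with DMSO or 50 μM test compound for 24 h before RNA sequencing. Transcript changes reported as log₂ fold change of treated versus DMSO controls.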

[6] = test system: CDK2, CDC25A and MYC protein levels; test: Western blotting of MYC transcriptional targets in 231MFP cells; format: cell-based, human; conditions: 50 μM, 36 h
In short: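 231MFP cells treated with DMSO or 50 μM test compound for 36 h, with medium and treatment replenished at 24 h. CDK2, CDC25A and MYC levels measured by Western blot with vinculin as loading control. n=3 biological replicates; blots quantified; unpaired two-tailed t-test.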

[7] = test system: 231MFP breast cancer cells; test: 231MFP cell proliferation; format: cell-based, human; conditions: 50 μM, daily treatment, 72 h
In short: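 231MFP cells (L15, 10% FBS, 37 °C, 0% CO2) seeded at 15,000/well in serum-containing L-15. Treated the next day with DMSO or test compound, with media and compound replaced daily for 72 h. Wells fixed and stained with 10% formalin plus Hoechst 33342 for 15 min at room temperature in the dark, washed and imaged. Reported as percent proliferation versus DMSO; unpaired two-tailed t-test.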

[8] = test system: MYC-transformed mammary epithelial MCF10A cells; test: Serum-free cell survival, MYC-expressing MCF10A; format: cell-based, human; conditions: 48 h
In short: (§1)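 MCF10A parental or MYC-overexpressing cells (maintained in DMEM/F12K with 5% horse serum, EGF, cholera toxin, insulin and hydrocortisone) seeded at 40,000/well and allowed to adhere overnight. Treated with DMSO or test compound in serum-free medium for 48 h. Fixed and stained with formalin/Hoechst 33342, then imaged. Survival normalised to the DMSO control of each line set to 1; unpaired two-tailed t-test.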

parental MCF10A cells = test: Serum-free cell survival, parental MCF10A; format: cell-based, human; conditions: 48 h
In short: as §1

[9] = test system: 231MFP breast tumor xenograft; test: 231MFP tumor xenograft study; format: in vivo; conditions: 50 mg/kg ip once per day, started 14 days after implantation, SCID mice
In short: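 Female C.B17 SCID mice (6–8 weeks) received 1 × 10⁶ 231MFP cells subcutaneously in the flank, suspended in serum-free medium. From 2 weeks after implantation, vehicle (18:1:1 PBS/ethanol/PEG40) or 50 mg/kg test compound was given ip once daily. Tumour size measured weekly by calipers; unpaired two-tailed t-test.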

MIZ1 or ZBTB17 = test: MIZ1/ZBTB17 level with EN4 treatment; format: cell-based; conditions: Fig. S3f
endogenous c-MYC = endogenous c-MYC (Homo sapiens, UniProt P01106); test: EN4-alkyne-4 enrichment of endogenous MYC in cells; format: cell-based; conditions: 231MFP cells, 50 μM, 4 h, in situ
In short: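 231MFP cells at 70% confluency exposed in situ to DMSO or 50 μM alkyne probe for 4 h. Cells lysed by sonication and lysates normalised to 3.2 mg/mL. Probe-labelled proteins conjugated by CuAAC and pulled down. c-MYC in the pulldown detected by blotting; input c-MYC and vinculin also shown. n=3 biological replicates, quantified.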

purified recombinant human MYC/MAX complex, sequence (P01106 16-454, one chain of several): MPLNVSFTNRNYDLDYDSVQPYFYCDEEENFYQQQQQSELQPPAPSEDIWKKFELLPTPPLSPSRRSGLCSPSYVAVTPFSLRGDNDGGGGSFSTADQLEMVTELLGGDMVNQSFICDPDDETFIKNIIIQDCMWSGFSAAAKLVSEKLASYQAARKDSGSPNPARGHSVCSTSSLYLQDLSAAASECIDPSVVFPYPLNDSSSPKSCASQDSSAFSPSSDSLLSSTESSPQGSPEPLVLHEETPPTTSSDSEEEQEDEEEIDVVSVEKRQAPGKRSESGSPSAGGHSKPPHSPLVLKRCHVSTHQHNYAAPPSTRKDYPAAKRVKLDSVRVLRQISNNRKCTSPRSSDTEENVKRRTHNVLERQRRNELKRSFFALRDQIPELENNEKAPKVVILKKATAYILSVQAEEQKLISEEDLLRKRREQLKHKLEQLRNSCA
endogenous c-MYC, sequence (P01106 16-454): as the sequence (P01106 16-454, one chain of several) above
MAX, sequence (P01106 16-454 partner limits assumed): as the sequence (P01106 16-454, one chain of several) above
MAX, sequence (P61244 whole entry): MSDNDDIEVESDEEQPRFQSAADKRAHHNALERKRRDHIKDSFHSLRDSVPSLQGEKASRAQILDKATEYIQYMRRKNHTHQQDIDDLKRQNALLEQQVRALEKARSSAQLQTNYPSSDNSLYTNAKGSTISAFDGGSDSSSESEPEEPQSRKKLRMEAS
MYC, sequence (P01106 16-454): as the sequence (P01106 16-454, one chain of several) above
pure human MYC protein, sequence (P01106 16-454): as the sequence (P01106 16-454, one chain of several) above
C171Y mutant MYC protein (with MAX), sequence (P01106 16-454 C186Y): as the sequence (P01106 16-454, one chain of several) above, with C171Y counted along it
pure human MYC C171Y mutant protein, sequence (P01106 16-454 C186Y): as the sequence (P01106 16-454, one chain of several) above, with C171Y counted along it
pure human c-JUN protein, sequence (P05412 whole entry): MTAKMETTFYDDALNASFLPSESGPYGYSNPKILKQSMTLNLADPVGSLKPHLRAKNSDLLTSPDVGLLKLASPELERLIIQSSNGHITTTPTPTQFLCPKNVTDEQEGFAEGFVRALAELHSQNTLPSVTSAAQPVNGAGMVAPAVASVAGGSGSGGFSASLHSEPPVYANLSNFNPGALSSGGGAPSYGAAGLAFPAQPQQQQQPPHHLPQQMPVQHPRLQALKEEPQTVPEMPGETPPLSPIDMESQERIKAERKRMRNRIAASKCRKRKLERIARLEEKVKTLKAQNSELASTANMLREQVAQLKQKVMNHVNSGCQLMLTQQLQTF

CCOc1ccc(Oc2ccccc2NC(=O)c2ccc(CNC(=O)CCl)cc2)cc1 [EN4–3, 4-((2-chloroacetamido)methyl)-N-(2-(4-ethoxyphenoxy)phenyl)benzamide]
activity in MYC luciferase reporter assay ([1]; HEK293T): loss of activity

CCOc1ccc(Oc2ccccc2NC(=O)c2ccc(CNC(=O)/C=C/C(F)(F)F)cc2)cc1 [EN4–6, (E)-N-(2-(4-ethoxyphenoxy)phenyl)-4-((4,4,4-trifluorobut-2-enamido)methyl) benzamide]
activity in MYC luciferase reporter assay ([1]; HEK293T): loss of activity

C#CCOc1ccc(NC(=O)c2ccc(CNC(=O)C=C)cc2)c(Oc2ccc(OCC)cc2)c1 [EN4-alkyne-2, 4-(acrylamidomethyl)-N-(2-(4-ethoxyphenoxy)-4-(prop-2-yn-1-yloxy)phenyl) benzamide]
probe labeling of C171Y mutant MYC compared to wild-type [2]: labeling was not observed

CCOc1ccc(Oc2ccccc2NC(=O)c2ccc(CNC(=O)CC)cc2)cc1 [EN4–18, N-(2-(4-ethoxyphenoxy)phenyl)-4-(propionamidomethyl)benzamide]
inhibition of MYC/MAX DNA binding in vitro ([3]; Fig. S4): significantly inhibits MYC/MAX DNA binding
activity in MYC luciferase reporter assay ([1]; HEK293T): inhibited MYC luciferase reporter activity

C=CC(=O)NCc1ccc(C(=O)Nc2ccccc2Oc2ccc(OCC)cc2)cc1 [EN4]
IC50 ([3]; read-out: 50 % inhibitory concentration (IC50) for MYC/MAX binding to the E-box response element DNA consensus sequence, dose-response, Fig. 1d, pre-incubated with MYC 30 min before MAX): 6.7 µM
inhibition of MYC/MAX DNA binding with C171Y mutant compared to wild-type MYC [4]: significantly attenuated
inhibition of MYC transcriptional activity in covalent ligand screen ([1]; 50 μM, 24 h, HEK293T, Fig. 1b): strongest inhibition
MYC inhibitory effect in cells expressing C171Y FLAG-MYC compared to WT FLAG-MYC (C171Y FLAG-MYC): significantly attenuated
inhibition of MYC luciferase reporter activity upon JUN knockdown compared to control cells [5]: comparable inhibitory effects
competition of EN4-alkyne-2 labeling of pure MYC (pure human MYC protein): displaced the labeling of EN4-alkyne-2
MYC thermal stability (MYC): significantly reduced MYC thermal stability
MAX thermal stability (MAX): reduced the thermal stability
competition against IA-rhodamine labeling of pure JUN (pure human c-JUN protein): competition of EN4 against labeling of pure JUN protein
expression of direct MYC target genes and MYC-regulated gene targets (MYC target genes): significantly downregulated
MYC protein levels [6]: substantially reduced
protein levels of CDK2 and CDC25A [6]: significantly lowered
inhibition of proliferation [7]: > 90%
cell survival of MYC-transformed MCF10A cells [8]: impaired the cell survival
cell survival of parental MCF10A cells (parental MCF10A cells): but not parental MCF10A cells
tumor growth in vivo [9]: significantly attenuated tumor growth
level of MYC binding partner MIZ1 or ZBTB17 (MIZ1 or ZBTB17): upregulation

C#Cc1ccc(Oc2ccc(OCC)cc2)c(NC(=O)c2ccc(CNC(=O)C=C)cc2)c1 [EN4-alkyne-4, 4-(acrylamidomethyl)-N-(2-(4-ethoxyphenoxy)-5-ethynylphenyl)benzamide]
EC50 ([1]; Homo sapiens, HEK-293T, read-out: EC50 in MYC luciferase reporter assay): 1.4 µM
enrichment of endogenous c-MYC versus vehicle (endogenous c-MYC): significantly enriched endogenous c-MYC
